Assay results taken from the EternaBench riboswitch data.

System: MS2 coat protein
Test: apparent Kd, MS2 coat protein; higher = weaker binding; RNA-MaP array; FMN 200 µM where present
Procedure, shortened: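 On Illumina sequencing-chip clusters, designs were transcribed by stalled E. coli RNA polymerase and titrated with SNAP-549-labelled MS2 coat protein (0.7 or 1.5 nM, doubling to 3 µM), without and then with constant ligand, in 100 mM Tris-HCl pH 7.5, 80 mM KCl, 4 mM MgCl2, BSA, DTT, yeast tRNA and Tween-20. Apparent Kd is the median of filtered per-cluster curve fits to green signal normalised to red-channel RNA signal and control-cluster median Fmax.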

[1] = designed as: OFF switch for flavin mononucleotide, no ligand
[2] = ligand present: flavin mononucleotide, designed as: OFF switch for flavin mononucleotide
[3] = designed as: ON switch for flavin mononucleotide, no ligand
[4] = ligand present: flavin mononucleotide, designed as: ON switch for flavin mononucleotide

| Sequence | apparent Kd [1] | apparent Kd [2] | apparent Kd [3] | apparent Kd [4] |
| --- | --- | --- | --- | --- |
| GGAUGACAAAGUCAUCCUAUUCGAACAUGAGGAUCACCCAUGUAGGAUAUGCUUCUCAAAGAGAAGCAGAAGGACAUGUGCCUU | 32 nM | 182 nM |  |  |
| GGAUGACAAAGUCAUCCUUAACGAACAUGAGGAUCACCCAUGUAGGAUAUGCUUCUCAAAGAGAAGCAGAAGGACAUGUGCCUU | 33.3 nM | 256 nM |  |  |
| GGAUGACAUAGUCAUCCUUAACGAACAUGAGGAUCACCCAUGUAGGAUAUGCUACUCAAAGAGUAGCAGAAGGGCGUGUGUCUU | 42.6 nM | 49 nM |  |  |
| GGAUGAUUAACAGGAUAUCAUUUGUAAAUUGGUUGAGAAGGGUUAAUGAUUUAAACGACCUGUUACAUGAGGAUCACCCAUGUU |  |  | 64.3 nM | 38.2 nM |
| GGAUGUCAAAGACAUCCAAUACGAACAUGAGGAUCACCCAUGUAGGAUAUGCUACUCAAAGAGUAGCAGAAGGACAUGUGCCUU | 33.6 nM | 271 nM |  |  |
| GGAUGUCAAAGACAUCCAAUUCGAACAUGAGGAUCACCCAUGUAGGAUAUGCUACUCAAAGAGUAGCAGAAGGACAUGUGCCUU | 30.6 nM | 213 nM |  |  |
| GGAUUACAUGAGGAUCACCCAUGUGAGGAUAUCGAUGUCCUGUCUUUAGUGCGGGACUCGAGAAGGCACUUGGA | 48 nM | 159 nM |  |  |
| GGCAGAUUCCACAUGAGGAUCACCCAUGUGCUCUUCCGGGCACAGGAUAUCCGCAGUGGUUUCUUGGAGAAGGGUGCUGAUUAA |  |  | 26.8 nM | 42.4 nM |
| GGCCGGAAUGUAGGAUAUGGAUAUUUAAAUAUACCAGAAGGACAUGAGGAUCACCCAUGUAUAAUAAUUAACAAACUUAGAUCC | 32.7 nM | 121 nM |  |  |
| GGCCUGUAAGGAUAUUAGUAGUAGUCAGAAAAGACUAUUACUGAGAAGGUACAUGAGGAUCACCCAUGUUGGCC | 17.4 nM | 20.1 nM |  |  |
| GGCGGCAAUGAGAAGGGUCACAUGAGGAUCACCCAUGUGCUCUUCGCCGUGACAGGAUAUCAUCGCCGUCAGGUUAGAUUUUUG | 7.26 nM | 26.1 nM |  |  |
| GGCGGGCGAAACAUGAGGAUCACCCAUGUGUUAUACUUAAUAUAGGAUAUGUUUAUACUUUUUGGGCAGAAGGAUGCGCCUGCC |  |  | 37.9 nM | 33.4 nM |
| GGCGGUCGGGAGGAUAUUCGGGCUGUUUGGCUUGGAGAAGGCUCGACAUGAGGAUCACCCAUGUUGGUGUUUCC | 561 nM | 103 nM |  |  |
| GGCGGUGACAUAGGAUAUCUUCUAAUGCACAUGAGGAUCACCCAUGUCGCUACGCACGGGUUUGAAGAGAAGGGUGUUCGUGCC |  |  | 346 nM | 286 nM |
| GGCUAACAUGAGGAUCACCCAUGUCGCCAAAAUCGAGGAUAUGGGUGCCAGCUCGGGCAGCCAGAAGGCGACAAAA |  |  | 225 nM | 33.1 nM |
| GGCUACGUUUCGUAGCAGUGUCAUCGAGAAGGCCCUGACAUGAGGAUCACCCAUGUUGUUACAUGGGAGGAUAUCGAUGAUACA |  |  | 12.5 nM | 4.96 nM |
| GGCUGACAUGUAGGAUAUCUGCACGUGUAGUGCAGAGAAGGACAUGAGGAUCACCCAUGUAUAGCGACUUCGGUCGCAACAGCC | 49.2 nM | 159 nM |  |  |
| GGCUGCGUUGUGAAGGAUAUCCGCGUCUGGACAUGAGGAUCACCCAUGUAUGCUUGGAUCAUGCCGGAGAAGGUCACGAAUGAUU |  |  | 34.3 nM | 17 nM |
| GGCUGGCAGCUAGGAUAUGGGCGAUCACAUGAGGAUCACCCAUGUCAACAUCAAAACAAGAUUAACCAGAAGGAGCCGCGGGUU |  |  | 18.4 nM | 76.7 nM |
| GGGAAACAUGAGGAUCACCCAUGUGAGGAUAUCGAAAAAAAAAAAAAAAAAAAAAAAACGAGAAGGCACACCGG | 71 nM | 110 nM |  |  |
| GGGAAGUAAGGAUAUGCUGCUCGUCACUUGCGUGAUGAGUAGCAGAAGGUACAUGAGGAUCACCCAUGUAAAAA | 30.2 nM | 28.6 nM |  |  |

| Sequence | apparent Kd [1] | apparent Kd [2] | apparent Kd [3] | apparent Kd [4] |
| --- | --- | --- | --- | --- |
| GGGAAGUGAGGAUAUAUGAGAGAGGCUGAACCGGACGAGAAGUAGAAGGCACAUGAGGAUCACCCAUGUAGGGA | 118 nM | 86 nM |  |  |
| GGGAAGUUAGGAUAUGCUGCUCGUCACUUGCGUGAUGAGUAGCAGAAGGGACAUGAGGAUCACCCAUGUAAAAA | 51.1 nM | 26.8 nM |  |  |
| GGGACGAAAGUCGAACGAUGUAGCAGAAGGACAUGAGGAUCACCCAUGUCAGCUGUAACAGCCAUGUAGGAUAUGCUACAUCCC | 4.61 nM | 5.96 nM |  |  |
| GGGAUACACCAGAAGGACAUGAGGAUCACCCAUGUAGGAUAUGGGUACGCCGACAUUGGUCUGCUCUCGGUAGACUUUCCCGAU |  |  | 203 nM | 39.6 nM |
| GGGCAAAAGUAGAAGGGAUAUACGAAAAGUAUAUCAGGAUAUACAUGAGGAUCACCCAUGUUCUAAAAGUGAUAGUCCUCCCUA | 33.3 nM | 262 nM |  |  |
| GGGCCCGGAGGAUAUACAAUCCCGGGUUGAAAGGCCCGGGUACAUGAGGAUCACCCAUGUAGAAGGUUGGGCCC | 14.2 nM | 17.3 nM |  |  |
| GGGCCCGGAGGAUAUACAAUUGUGUGUGGAAACGCGCGCGUACAUGAGGAUCACCCAUGUAGAAGGCCGGGCCC | 15.9 nM | 54.6 nM |  |  |
| GGGCCCGGAGGAUAUACAUGAGGAUCACCCAUGUACCCGGGUUUUAUUGGGCCCGGGUGUAGAAGGCCGGGCCC | 13.1 nM | 14.8 nM |  |  |
| GGGCGACAUGAGGAUCACCCAUGUCAGGAUAUCGGGCCCGGGCCGAAAGGCCCGGGCCCGAGAAGGGACAGCCC | 18.8 nM | 16.6 nM |  |  |
| GGGCUCGGAGGAUAUACAAUUCUGGGCUGAAAGGCUCGGGUACAUGAGGAUCACCCAUGUAGAAGGUCGGGUCU | 15.9 nM | 15.9 nM |  |  |
| GGGCUGUCAGGAUAUCGCGCGCGCGCGGAAAUGUGUGUGUGUGAGAAGGGACAUGAGGAUCACCCAUGUGGCCC | 35.6 nM | 36.8 nM |  |  |
| GGGUAAUAUCGAGGAUAUGUCUAGACACAUGAGGAUCACCCAUGUAUGUGUAUAGAAGGCGAUAUUAACAGCAUGUUACAUCCC |  |  | 48.1 nM | 20.8 nM |
| GGGUACAUCCGAGGAUAUCAUGUAAAUACAUGAGGAUCACCCAUGUCGAUGGAGACAUCGGAGAUUGAGAAGGCCGAUGUACCG |  |  | 344 nM | 22.9 nM |
| GGGUACAUCGGAGGAUAUCAUGUAAAGACAUGAGGAUCACCCAUGUCGAUGGAGACAUCGGAGAUUGAGAAGGCCGAUGUACCG |  |  | 26.4 nM | 6.19 nM |
| GGGUACAUCGGAGGAUAUCAUGUAAAUACAUGAGGAUCACCCAUGUCGAUAGAGACAUCGGAGAUUGAGAAGGCCGAUGUACCG |  |  | 41.7 nM | 300 nM |
| GGGUACAUCGGAGGAUAUCAUGUAAAUACAUGAGGAUCACCCAUGUCGAUGGAGACAUCAGAGAUUGAGAAGGCCGAUGUACCG |  |  | 14.9 nM | 6.15 nM |
| GGGUACAUCGGAGGAUAUCAUGUAAAUACAUGAGGAUCACCCAUGUCGAUGGAGACAUCGGAGAUUGAGAAGGCCGAUGUACCA |  |  | 154 nM | 10.1 nM |
| GGGUACAUCGGAGGAUAUCAUGUAAAUACAUGAGGAUCACCCAUGUCGAUGGAGACAUCGGAGAUUGAGAAGGCCGAUGUCCCG |  |  | 194 nM | 7.99 nM |
| GGGUACAUCGGAGGAUAUCAUGUAAAUACAUGAGGAUCACCCAUGUCGAUGGAGACAUCGGAUAUUGAGAAGGCCGAUGUACCG |  |  | 18.7 nM | 5.46 nM |
| GGGUACAUCGGAGGAUAUCAUGUAAAUACAUGAGGAUCACCCAUGUCGAUGGAGACAUCGGCGAUUGAGAAGGCCGAUGUACCG |  |  | 752 nM | 17.6 nM |
| GGGUACAUCGGAGGAUAUCAUGUAAAUACAUGAGGAUCACCCAUGUCGAUGGAGCCAUCGGAGAUUGAGAAGGCCGAUGUACCG |  |  | 14.3 nM | 5.63 nM |
